# Most compounds without a hit are left out; they make up all but 6% or so of the library.
# PTK2B oligo ant – antagonists of Pyk2 self-association, primary screen, Q293 cells, FERM NanoBiT luminescence, HTS; stronger effect = lower value; z-score (the deposit names both 25 µM and 10 µM); AID 1347419, 2020; 99,000 tested, 0.83% active;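 active = Z-score of -3 or lower, scaled per plate to the spread of control and sample wells; inactive = z-score above -3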;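 also: negative z-score means lost luminescence so less FERM oligomerization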
# Target sequence (Q14289 whole entry, looked up): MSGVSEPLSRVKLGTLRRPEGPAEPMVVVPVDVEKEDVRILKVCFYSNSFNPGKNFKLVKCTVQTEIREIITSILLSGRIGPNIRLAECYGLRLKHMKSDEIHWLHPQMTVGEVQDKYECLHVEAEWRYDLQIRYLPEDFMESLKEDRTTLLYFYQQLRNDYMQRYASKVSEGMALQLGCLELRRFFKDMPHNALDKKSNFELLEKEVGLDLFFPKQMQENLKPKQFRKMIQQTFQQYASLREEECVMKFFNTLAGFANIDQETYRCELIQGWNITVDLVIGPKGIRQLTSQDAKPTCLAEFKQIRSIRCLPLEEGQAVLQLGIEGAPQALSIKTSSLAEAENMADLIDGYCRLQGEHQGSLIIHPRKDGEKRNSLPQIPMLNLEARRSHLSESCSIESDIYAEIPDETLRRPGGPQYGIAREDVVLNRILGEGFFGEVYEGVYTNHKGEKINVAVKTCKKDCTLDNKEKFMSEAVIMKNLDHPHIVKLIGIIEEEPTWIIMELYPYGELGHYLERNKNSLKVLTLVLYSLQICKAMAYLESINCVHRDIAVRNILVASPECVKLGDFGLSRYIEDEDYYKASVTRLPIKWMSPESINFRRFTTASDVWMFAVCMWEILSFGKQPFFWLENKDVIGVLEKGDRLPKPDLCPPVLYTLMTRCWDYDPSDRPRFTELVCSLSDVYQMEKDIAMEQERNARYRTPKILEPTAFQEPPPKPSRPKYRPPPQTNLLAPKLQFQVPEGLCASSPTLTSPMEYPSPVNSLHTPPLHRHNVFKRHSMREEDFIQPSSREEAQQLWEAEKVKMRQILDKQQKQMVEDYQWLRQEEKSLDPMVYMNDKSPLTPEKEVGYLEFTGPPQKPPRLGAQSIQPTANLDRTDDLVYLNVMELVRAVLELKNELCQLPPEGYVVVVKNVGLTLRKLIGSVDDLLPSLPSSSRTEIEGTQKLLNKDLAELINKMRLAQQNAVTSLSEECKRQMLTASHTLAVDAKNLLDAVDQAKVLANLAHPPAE
# HUVEC prolif 384 – inhibitors of HUVEC proliferation, primary screen, cell-based, 384-well; CellTiter-Glo luminescence, 72 h; stronger effect = lower value; viability, % at 10 µM (by protocol); 86,000 tested, 1.1% active; AID 648, 2007;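 active = viability at or below 30%; inactive = viability above 30%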;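 also: 100% = median luminescence of DMSO-only cell control wells on each plate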
# H69AR growth 86K – proliferation blockers of H69AR lung cancer cells, primary screen, cell-based, human, 86K library; H69AR lung tumor viability, ATP luminescence, 72 h; stronger effect = lower value; viability, % at 10 µM; 85,000 tested, 6% active; AID 598, 2007;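 active = viability at or below 40%; inactive = viability above 40%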;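 also: multidrug resistant small cell line overexpressing MRP-1 efflux transporter; 100% = mean luminescence of untreated control wells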
# cytoskel mod – modifiers of F-actin cytoskeleton organization, primary screen, imaging, HUVEC, phalloidin staining, high-content imaging | HUVEC TNFa F-actin phalloidin imaging | inhibition, % at 2 µM | 91,000 tested, 0.18% active;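 active = inhibition above the batch mean plus 3 SD and confirmed as a hit by visual image inspection, cut at about 30% in these data, passing the limit was not always enough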
# Lung fibro prol – antiproliferative effect on LL 47 fibroblasts – human, LL 47 cells, CellTiter-Glo luminescence, primary screen. LL 47 human lung fibroblast viability, ATP luminescence; stronger effect = lower value. viability, % at 10 µM. 85,000 tested, 1.1% active. AID 719, 2007;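 active = viability at or below 50% in the single dose screen; inactive = viability above 50%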;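 also: compound exposure lasted 72 h before the ATP readout; 100% = median luminescence of untreated cell-only wells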
#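 Test system: LL 47 human lung fibroblasts / Incubation: 72 h compound exposure at 37 °C after overnight plating / Technique: luminescent ATP detection, CellTiter-Glo / Compound dosing: 0.1% DMSO in all compound wells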
# Jurkat tox 60K – cytotoxicity toward Jurkat T cells, primary screen, cytotoxicity control, cell-based, Jurkat E6.1, 60K MLSMR library. inhibition, % at 4 µM. Jurkat E6.1 viability, ATP luminescence, 48 h. 56,000 tested, 1.2% active;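 active = inhibition above the mean inhibition of all tested compounds plus 3 SD, cut at about 28% in these data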
# Numbers without * were called inactive; nt = no result shown.
SMILES,PTK2B oligo ant,HUVEC prolif 384,H69AR growth 86K,cytoskel mod,Lung fibro prol,Jurkat tox 60K
CC1Cc2ccccc2N1C(=O)CCn1c(=O)sc2ccccc21 (centres undefined),nt,81,89,nt,99,-15
CN(C)c1cccc(C(=O)Nc2ccc(N3CCOCC3)cc2)c1,-0.55,nt,nt,32*,nt,nt
Clc1cc2cccnc2c2ccccc12,1.4,nt,nt,nt,nt,nt
Cc1ccccc1C(=O)Nc1cccc(NC(=O)c2ccc(-c3ccc(Br)cc3)o2)c1,0.46,64,22*,-5,52,nt
CCCCN(CCCC)S(=O)(=O)c1ccc(NS(=O)(=O)c2ccc(NC(C)=O)cc2)cc1,-2.2,71,100,5,92,nt
O=C(O)CCCCCNC(=O)CCn1cnc2ccccc2c1=O,1,98,94,-1,113,4
N=C1C(c2nc3ccccc3[nH]2)=C(O)CN1c1ccccc1,0.67,94,32*,-10,94,16
Cn1c(N)c(C(=O)COC(=O)C2(c3ccc(Cl)cc3)CCCC2)c(=O)n(C)c1=O,-0.52,101,95,-3,97,nt
Cc1ccc(C(=O)Nc2ccc(S(=O)(=O)NCc3ccco3)cc2)cc1,0.86,nt,nt,-16,nt,nt
c1ccc(-c2nc(NCc3cccnc3)c3ccccc3n2)cc1,-3.7*,nt,nt,0,nt,nt
O=C(c1cnn2c1NC(c1ccco1)CC2C(F)(F)F)N1CCN(c2cccc(Cl)c2)CC1 (centres undefined),0.03,58,14*,-4,88,10
CCC1Oc2nc(SC)nnc2-c2ccccc2N1C(=O)c1ccccc1 (centres undefined),-1.5,91,25*,-5,84,-4
CC(C)c1nnc(NC(=O)CCC(=O)NCc2ccc3c(c2)OCO3)s1,0.78,93,84,-28,97,-6
O=C1c2ccccc2C(=O)c2c1cccc2N1CCOCC1,-0.12,nt,nt,4,nt,nt
CC(=O)Nc1nc(C)c(-c2csc(Nc3ccc(O)cc3)n2)s1,-0.24,40,7.2*,14,47*,16
Cc1cc(C)n(CC(O)Cn2c3ccc(Br)cc3c3cc(Br)ccc32)c(=O)n1 (centres undefined),-0.79,21*,92,4,96,nt
COc1ccc(Cn2nnnc2C(c2cccs2)N2CCN(c3ccccc3)CC2)cc1 (centres undefined),-1.9,100,84,1,100,10
Cc1ccc(S(=O)(=O)N2CCCC2C(=O)OCc2ccco2)cc1 (centres undefined),1.5,89,69,14,102,4
Oc1ccc(Nc2nc(NCC3CCCO3)c3ccccc3n2)cc1 (centres undefined),-0.79,35,37*,0,86,8
CC(Sc1nc2ccccc2n1C)C(=O)NC(c1ccccc1)c1ccccc1 (centres undefined),-4*,92,84,7,92,nt
CCC(Sc1nc2n[nH]c(C)c2c(=N)n1-c1ccc(C)c(Cl)c1)C(=O)N1CCOCC1 (centres undefined),-2.5,58,26*,nt,75,1
Cc1ccccc1-c1nc(-c2ccc(NC(=O)c3ccc4c(c3)OCO4)cc2)no1,1.6,39,28*,4,20*,nt
COC(=O)C1=C(C)NC2=C(C(=O)CC(c3cccs3)C2)C1c1ccsc1 (centres undefined),-2.1,71,24*,-24,69,nt
Fc1ccc(CN2CCCCCCC2)cc1F,0.74,94,85,2,96,-4
Cc1ccc(Nc2nc(-c3c(C)nc4ccccn34)cs2)cc1,-2.6,nt,nt,-70,nt,nt
SMILES,PTK2B oligo ant,HUVEC prolif 384,H69AR growth 86K,cytoskel mod,Lung fibro prol,Jurkat tox 60K
CSc1nc(N)nc(SCCS(=O)(=O)c2ccc(Cl)cc2)c1C#N,-2,72,2.5*,2,88,4
CCOC(=O)C1=C(N)Oc2cc(C)[nH]c(=O)c2C1c1ccncc1 (centres undefined),-0.26,85,87,27,97,5
Cc1nc([N+](=O)[O-])c(Br)n1CC(=O)c1ccc(Cl)cc1,-0.23,77,1.2*,-12,77,nt
COC(=O)C1=C(C(=O)OC)SC(=C2C(=S)C(C)(C)N(C(=O)CC(C)C)c3ccccc32)S1,-2.8,76,17*,-4,92,nt
Cn1c(=O)c2c(nc(CN3CCOCC3)n2CCCO)n(C)c1=O,0.92,102,101,nt,92,nt
CCCOc1ccc(/C(O)=C2\C(=O)C(=O)N(CCCN(C)C)C23C(=O)N(C)c2ccccc23)cc1 (centres undefined),nt,109,113,nt,102,-3
O=C(N/N=C/c1ccc([N+](=O)[O-])s1)c1ccccc1Br,0.35,62,16*,7,63,nt
CCc1c(C)c(C#N)c2nc3ccccc3n2c1NCC1CCCO1 (centres undefined),-0.25,104,32*,-1,100,nt
Cc1ccc2oc3c(c(=O)c2c1)C(c1cccc(Br)c1)N(Cc1ccco1)C3=O (centres undefined),0,56,3.1*,-21,11*,-8
COc1ccc(OC)c(-c2nc(C(N)=O)c3[nH]c(=O)n(-c4ccc(F)cc4)c3n2)c1,nt,93,90,4,86,-3
CSc1nc2n(n1)C(c1ccccn1)C1=C(CC(C)(C)CC1=O)N2 (centres undefined),-1.1,103,54,-11,98,nt
CCOC(=O)C1=C(C)N(C)C(=O)NC1c1c(C)nn(-c2ccc(C)cc2)c1Cl (centres undefined),-1.8,88,31*,-19,90,nt
Cc1ccnc(NC(=O)CCc2c(C)nc3ncnn3c2C)c1,0.95,102,95,6,101,-6
CC1(C)Cc2c(sc3nc(-c4cccs4)n(N)c(=O)c23)CO1,-1.3,84,35*,nt,83,nt
N#C/C(=C1\C(=O)Nc2c(Cl)cc(Cl)cc21)c1nnc2n1CCCCC2,0.33,85,36*,-12,99,nt
CC1(C)Cc2nc3sc4c(SCC(=O)NCc5ccco5)ncnc4c3cc2CO1,-0.3,75,26*,-20,62,78*
Cc1ccccc1NC(=O)CCC(=O)OCCCC(F)(F)C(F)(F)F,-0.18,99,91,7,101,-8
CCOC(=O)C1=C(C)NC2=C(C(=O)CC(c3cccs3)C2)C1c1cccs1 (centres undefined),-3.3*,41,15*,-2,57,nt
CC(NS(=O)(=O)c1ccc(CCC(=O)NCc2cccnc2)cc1)c1ccccc1 (centres undefined),0.7,95,82,-18,97,nt
O=C(Oc1ccc2[nH]cc(CCN3C(=O)c4ccccc4C3=O)c2c1)c1ccco1,-1.4,98,99,-64,106,6
O=S(=O)(NCCSCc1ccc(Cl)cc1Cl)c1ccc2c(c1)OCCO2,-2.3,nt,nt,-2,nt,nt
CCc1nnc(NC(=O)CSc2nc(C3CCCCC3)nc3ccccc23)s1,-0.45,nt,nt,-23,nt,nt
CCOc1ccc(NC(=O)CNC(=O)c2cn(-c3ccccc3OC)c(=O)c3ccccc23)cc1,0.65,98,104,10,112,nt
CC(=O)Oc1c(Cl)c(N2CCOCC2)c(OC(C)=O)c2ccccc12,-0.91,85,1.9*,nt,101,1
CCOC(=O)c1nn(-c2cccc(OC)c2)c(-c2ccccc2)c1C(=O)c1ccccc1,-4.2*,nt,nt,nt,nt,nt

# Source: PubChem (several laboratories)
